From ChEMBL document CHEMBL5029200, “Imidazoline- and Benzamidine-Based Trypanosome Alternative Oxidase Inhibitors: Synthesis and Structure-Activity Relationship Studies” (ACS Med Chem Lett, 2022)

What was measured:
[1] = Selectivity index, ratio of CC50 for HEK293 cells to EC50 for antitrypanosomal activity against bloodstream form trypomastigotes of wild type Trypanosoma brucei brucei Lister 427; assay type: toxicity; conditions: human, read-out: Selectivity Index
Outline: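 Selectivity index = CC50 in HEK cells divided by EC50 against wild-type Lister 427. HEK cytotoxicity by resazurin assay. […] Both values from sigmoidal variable-slope nonlinear regression. n = 3.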

[2] = tested on: Trypanosoma brucei brucei; assay: Inhibition of recombinant Trypanosoma brucei brucei delta MTS TAO using ubiquinol as substrate measured at 40 uM after 2 mins by UV-vis spectrophotometry
[3] = tested on: Trypanosoma brucei brucei; assay: Antitrypanosomal activity against bloodstream form trypomastigotes of wild type Trypanosoma brucei brucei Lister 427 assessed as reduction in parasite viability by resazurin-based assay; assay type: functional, organism-based
Outline: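 Monomorphic bloodstream-form trypanosomes grown in complete HMI-9 with 10% fetal bovine serum. Resazurin viability assay using 23 doubling dilutions of each compound, starting at 100 μM. EC50 obtained by nonlinear regression fitted to a variable-slope sigmoid. n = 3.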

[4] = tested on: Trypanosoma brucei brucei; assay: Inhibition of recombinant Trypanosoma brucei brucei delta MTS TAO using ubiquinol as substrate measured at 40 uM after 2 mins by UV-vis spectrophotometry
[5] = Inhibition of recombinant Trypanosoma brucei brucei delta MTS TAO using ubiquinol as substrate measured after 2 mins by UV-vis spectrophotometry

Question: With `Cc1cc(O)cc(O)c1C(=O)NCCCCCCCCCCCCCCOc1ccc(C(=N)N)cc1` as the compound, how does the selectivity ratio [1] read?
Answer: Its selectivity ratio is 10.7.

Question: With `Cc1cc(O)cc(O)c1C(=O)NCCCCCCCCCCCCCCOc1ccc(C(=N)NO)cc1` as the compound, how does the selectivity ratio [1] read?
Answer: The selectivity ratio was 6.9.

Question: For `C/C(=C\Cc1c(O)c(Cl)c(C)c(C=O)c1O)CC/C=C(\C)[C@@H]1CC(=O)C(C)(C)O1`, which inhibition [2] is on record?
Answer: The inhibition was 100%.

Question: Which EC50 [3] does the source give for `Cc1cc(O)cc(O)c1C(=O)NCCCCCCCCCCCCOc1ccc(C2=NCCN2)cc1` here?
Answer: The EC50 was 1700 nM.

Question: With `Cc1cc(O)cc(O)c1C(=O)NCCCOc1ccc(C(=N)N)cc1` as the compound, how does the inhibition [4] read?
Answer: The inhibition was 48%.

Question: And the IC50 [5]?
Answer: Its IC50 is greater than 40000 nM.

Question: With `Cc1cc(O)cc(O)c1C(=O)NCCCCCCOc1ccc(C#N)cc1` as the compound, how does the selectivity ratio [1] read?
Answer: The selectivity ratio was 6.6.
